Measurements reported in ChEMBL document CHEMBL1255453, “Affinity of ceftaroline and other beta-lactams for penicillin-binding proteins from Staphylococcus aureus and Streptococcus pneumoniae” (Antimicrob Agents Chemother, 2010).
Converted amounts (≈) assume the structure as drawn.

Columns and labels:
[1] = molecular target: T1, MecA (Staphylococcus aureus, UniProt Q7DHH4); assay: Binding affinity to methicillin-resistant, heteroresistant vancomycin-intermediate, beta-lactamase-negative Staphylococcus aureus 873 PBP2a by competitive binding assay
T1 sequence (Q7DHH4 whole entry): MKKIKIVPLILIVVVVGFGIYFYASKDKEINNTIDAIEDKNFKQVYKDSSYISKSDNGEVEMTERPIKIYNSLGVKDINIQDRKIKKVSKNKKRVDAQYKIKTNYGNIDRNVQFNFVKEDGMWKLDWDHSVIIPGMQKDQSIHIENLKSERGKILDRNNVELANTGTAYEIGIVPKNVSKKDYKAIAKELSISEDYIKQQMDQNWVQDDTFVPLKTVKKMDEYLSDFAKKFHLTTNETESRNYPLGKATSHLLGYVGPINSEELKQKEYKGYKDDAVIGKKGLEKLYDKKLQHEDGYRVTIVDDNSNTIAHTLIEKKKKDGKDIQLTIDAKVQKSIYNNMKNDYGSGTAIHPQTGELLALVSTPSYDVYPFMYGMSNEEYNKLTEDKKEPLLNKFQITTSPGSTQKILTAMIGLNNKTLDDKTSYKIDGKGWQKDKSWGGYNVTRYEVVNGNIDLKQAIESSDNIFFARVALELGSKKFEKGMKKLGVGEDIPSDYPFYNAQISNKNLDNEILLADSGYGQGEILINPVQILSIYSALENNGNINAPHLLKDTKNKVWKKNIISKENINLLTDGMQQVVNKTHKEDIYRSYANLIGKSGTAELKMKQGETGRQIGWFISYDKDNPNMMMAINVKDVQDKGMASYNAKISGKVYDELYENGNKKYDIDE
Outline: (§1)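 MRSA grown in brain heart infusion and harvested in exponential phase (OD600 0.3–0.4). Membranes prepared by lysozyme/lysostaphin/DNase, freeze-thaw and sonication, then ultracentrifugation. Membranes preincubated with clavulanic acid 1 mg/ml to saturate PBPs other than PBP2a. Then β-lactam 10 min at 37°C and Bocillin FL 40 μg/ml, 15 min at 37°C. SDS-PAGE fluorescence; IC50 = 50% inhibition of Bocillin FL binding; 3 isolations.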

[2] = Binding affinity to methicillin-resistant, vancomycin-intermediate, beta-lactamase-positive Staphylococcus aureus 1287 PBP3 by competitive binding assay
[3] = Binding affinity to methicillin-resistant, heteroresistant vancomycin-intermediate, beta-lactamase-negative Staphylococcus aureus 873 PBP4 by competitive binding assay
[4] = system: Streptococcus pneumoniae; assay: Antibacterial activity against penicillin-resistant Streptococcus pneumoniae 1394 by macrodilution method; assay type: functional
Outline: (§2)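 CLSI broth macrodilution MICs. The S. aureus set is 5 MRSA strains (hVISA, VISA, VRSA) plus 1 MSSA. The S. pneumoniae set is 7 clonally unrelated clinical isolates, categorised by penicillin G against 2006 CLSI M100-S17 criteria (resistant ≥2 μg/ml, susceptible ≤0.06 μg/ml).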

[5] = Binding affinity to methicillin-, linezolid-resistant, vancomycin-intermediate, beta-lactamase-positive Staphylococcus aureus 2149A PBP4 by competitive binding assay
[6] = molecular target: T1, MecA; assay: Binding affinity to methicillin-resistant, vancomycin-intermediate, beta-lactamase-positive Staphylococcus aureus 1287 PBP2a by competitive binding assay; outline: as §1
[7] = molecular target: T1, MecA; assay: Binding affinity to methicillin-, linezolid-resistant, vancomycin-intermediate, beta-lactamase-positive Staphylococcus aureus 2149A PBP2a by competitive binding assay; outline: as §1
[8] = Binding affinity to methicillin-, vancomycin-susceptible Staphylococcus aureus ATCC 29213 PBP4 by competitive binding assay
Outline: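 S. aureus grown in brain heart infusion broth and harvested at OD600 0.3 to 0.4. Membranes were prepared by lysozyme/lysostaphin/DNase I treatment, freeze-thaw, sonication and ultracentrifugation. Membranes (100 μg total protein) were preincubated with β-lactam for 10 min at 37°C, then labeled with 40 μg/ml Bocillin FL for 15 min at 37°C. SDS-PAGE with fluorescence imaging at 520 nm. IC50 is 50% inhibition of Bocillin FL binding; 3 membrane isolations.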

[9] = molecular target: T1, MecA; assay: Binding affinity to methicillin-, vancomycin-resistant, beta-lactamase-positive Staphylococcus aureus 510 PBP2a by competitive binding assay; outline: as §1
[10] = Binding affinity to methicillin-resistant, vancomycin-intermediate, beta-lactamase-positive Staphylococcus aureus 1287 PBP2 by competitive binding assay
[11] = Binding affinity to methicillin-, vancomycin-resistant, beta-lactamase-positive Staphylococcus aureus 510 PBP1 by competitive binding assay
[12] = system: Staphylococcus aureus; assay: Antibacterial activity against methicillin-, vancomycin-resistant, beta-lactamase-positive Staphylococcus aureus 510 by macrodilution method; assay type: functional; outline: as §2
[13] = Binding affinity to methicillin-resistant, heteroresistant vancomycin-intermediate, beta-lactamase-negative Staphylococcus aureus 873 PBP3 by competitive binding assay
[14] = Binding affinity to against penicillin-susceptible Streptococcus pneumoniae 1076 PBP2A by competitive binding assay
Outline: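 Whole pneumococcal cells grown to OD600 0.3 in Todd-Hewitt broth with 0.5% yeast extract, resuspended in 50 mM NaPO4 pH 7.0. Cells (10^8–5 × 10^8 CFU/ml) incubated with β-lactam 10 min at 37°C, then Bocillin FL 10 μg/ml, 15 min at 37°C. SDS-PAGE, 520 nm fluorescence; IC50 = 50% inhibition of Bocillin FL binding; 2 experiments.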

[15] = system: Streptococcus pneumoniae; assay: Antibacterial activity against penicillin-resistant Streptococcus pneumoniae 2527 by macrodilution method; assay type: functional; outline: as §2

With CO/N=C(\C(=O)N[C@@H]1C(=O)N2C(C(=O)O)=C(COC(C)=O)CS[C@H]12)c1csc(N)n1 [CEFOTAXIME] the IC50 [1] was > 281 µM, the IC50 [2] was 1 mg/L (≈ 2.2 µM) and the IC50 [3] was > 128 mg/L. For the same compound, the MIC [4] was 4 mg/L (≈ 8.78 µM), the IC50 [5] was > 128 mg/L and the IC50 [6] was 4.39 µM. The IC50 [7] was > 281 µM, the IC50 [8] was > 8 mg/L and the IC50 [9] was 2.2 µM. For the same compound, the IC50 [10] was 1 mg/L (≈ 2.2 µM), the IC50 [11] was 0.5 mg/L (≈ 1.1 µM) and the MIC [12] was > 64 mg/L. The IC50 [13] was 0.25 mg/L (≈ 0.549 µM), the IC50 [14] was 0.25 mg/L (≈ 0.549 µM) and the MIC [15] was 0.015 mg/L (≈ 0.0329 µM).
In the case of CO/N=C(\C(=O)N[C@@H]1C(=O)N2C(C(=O)O)=C(CSc3nc(=O)c(O)nn3C)CS[C@H]12)c1csc(N)n1 [CEFTRIAXONE], the IC50 [1] is reported as > 231 µM, the IC50 [2] is reported as 1 mg/L (≈ 1.8 µM) and the IC50 [3] is reported as > 128 mg/L. The MIC [4] was 2 mg/L (≈ 3.61 µM), the IC50 [5] was > 128 mg/L and the IC50 [6] was 3.61 µM. For the same compound, the IC50 [7] was 3.61 µM, the IC50 [8] was > 8 mg/L and the IC50 [9] was 1.8 µM. For the same compound, the IC50 [10] was 1 mg/L (≈ 1.8 µM), the IC50 [11] was 0.5 mg/L (≈ 0.902 µM) and the MIC [12] was > 64 mg/L. It also gave an IC50 [13] of 0.25 mg/L (≈ 0.451 µM), an IC50 [14] of 0.25 mg/L (≈ 0.451 µM) and an MIC [15] of 0.03 mg/L (≈ 0.0541 µM).
In the case of CC1(C)S[C@@H]2[C@H](NC(=O)Cc3ccccc3)C(=O)N2[C@H]1C(=O)O [PENICILLIN G], the IC50 [1] is reported as 191 µM, the IC50 [2] is reported as 0.25 mg/L (≈ 0.748 µM) and the IC50 [3] is reported as > 128 mg/L. For the same compound, the MIC [4] was 4 mg/L (≈ 12 µM), the IC50 [5] was > 128 mg/L and the IC50 [6] was 12 µM. The IC50 [7] was 5.98 µM, the IC50 [8] was > 8 mg/L and the IC50 [9] was 191 µM. It also gave an IC50 [10] of 4 mg/L (≈ 12 µM), an IC50 [11] of 128 mg/L (≈ 383 µM) and an MIC [12] of 32 mg/L (≈ 95.7 µM). For the same compound, the IC50 [13] was 0.03 mg/L (≈ 0.0897 µM) and the MIC [15] was 2 mg/L (≈ 5.98 µM).
